Each structure is given as a SMILES string. ≈ marks a conversion by molar mass, not a printed value.

Among the data in ChEMBL document CHEMBL1153363, “Structure-activity relationships for a series of quinoline-based compounds active against replicating and nonreplicating Mycobacterium tuberculosis” (J Med Chem, 2009) are MIC values, retold here.

Common to all, as to format: functional
What all share (settings): 168 h

Experiment [1] concerns Mycobacterium tuberculosis. Kind of experiment: Antitubercular activity against rifampin-resistant Mycobacterium tuberculosis H37Rv ATCC 27294 after 7 days by microplate alamar blue assay. In a few lines: (§1)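 12.8 mM DMSO stocks; two-fold dilutions in Middlebrook 7H12 broth, final 128 to 0.5 µM. Inoculum 2 × 10⁵ cfu/mL, 37 °C. On day 7, Tween 80 plus Alamar Blue added; fluorescence read (ex 530/em 590 nm) after 16-24 h more. MIC = lowest concentration giving ≥90% fluorescence drop versus bacteria-only controls; mean of two runs. RMP and INH positive controls.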

Experiment [2] concerns Mycobacterium tuberculosis. Briefly: Antitubercular activity against streptomycin-resistant Mycobacterium tuberculosis H37Rv ATCC 27294 after 7 days by microplate alamar blue assay. In a few lines:
as §1

For experiment [3], the system named is Mycobacterium tuberculosis. Briefly: Antitubercular activity against isoniazid-resistant Mycobacterium tuberculosis H37Rv ATCC 27294 after 7 days by microplate alamar blue assay. In a few lines:
as §1

With `CCOC(=O)c1cc(COc2cc(C(F)(F)F)nc3cc(C(F)(F)F)cc(C(F)(F)F)c23)on1`, the MIC in experiment [1] amounted to 0.99 µM (≈ 0.497 µg/mL); in experiment [2], 1.55 µM (≈ 0.779 µg/mL); in experiment [3] it was 0.98 µM (≈ 0.492 µg/mL).
Taken in the same sequence, the figures for `NNC(=O)c1ccncc1` [ISONIAZID] were 0.43 µM (≈ 0.059 µg/mL), 0.45 µM (≈ 0.0617 µg/mL) and more than 128 µM.
Regarding `CN[C@@H]1[C@H](O[C@H]2[C@H](O[C@H]3[C@H](O)[C@@H](O)[C@H](N=C(N)N)[C@@H](O)[C@@H]3N=C(N)N)O[C@@H](C)[C@]2(O)C=O)O[C@@H](CO)[C@H](O)[C@H]1O` [STREPTOMYCIN], the MIC is 0.2 µM (≈ 0.116 µg/mL) in experiment [1], more than 32 µM in experiment [2] and 0.38 µM (≈ 0.221 µg/mL) in experiment [3].
For the compound `CO[C@H]1/C=C/O[C@@]2(C)Oc3c(C)c(O)c4c(O)c(c(/C=N/N5CCN(C)CC5)c(O)c4c3C2=O)NC(=O)/C(C)=C\C=C\[C@H](C)[C@H](O)[C@@H](C)[C@@H](O)[C@@H](C)[C@H](OC(C)=O)[C@@H]1C` [RIFAMPIN], the figures for the minimal inhibitory concentration (MIC) in experiment [1], in experiment [2] and in experiment [3] were more than 32 µM, 0.05 µM (≈ 0.0411 µg/mL) and 0.06 µM (≈ 0.0494 µg/mL), respectively.
Taken in the same sequence, the figures for `CCOC(=O)c1cc(-c2cccc(Oc3cc(C(F)(F)F)nc4ccccc34)c2)on1` were 1.27 µM (≈ 0.544 µg/mL), 1.4 µM (≈ 0.6 µg/mL) and 1.63 µM (≈ 0.698 µg/mL).
